For data set [1], the target named is T1, D(4) dopamine receptor (Homo sapiens, UniProt P21917).
T1 sequence (P21917 whole entry): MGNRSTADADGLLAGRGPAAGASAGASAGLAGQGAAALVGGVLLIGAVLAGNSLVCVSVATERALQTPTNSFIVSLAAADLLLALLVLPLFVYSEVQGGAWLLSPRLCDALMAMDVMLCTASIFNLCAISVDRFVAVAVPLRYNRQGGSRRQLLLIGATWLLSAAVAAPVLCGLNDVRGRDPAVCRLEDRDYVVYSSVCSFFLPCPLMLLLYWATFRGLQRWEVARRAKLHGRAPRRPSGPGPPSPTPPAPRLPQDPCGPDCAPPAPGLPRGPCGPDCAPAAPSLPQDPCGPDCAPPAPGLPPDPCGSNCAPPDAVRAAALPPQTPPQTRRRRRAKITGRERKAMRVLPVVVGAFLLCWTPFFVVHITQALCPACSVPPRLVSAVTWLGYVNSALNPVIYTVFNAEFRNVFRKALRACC
In words: Displacement of [3H]N-methylspiperone from human dopamine D4.4 receptor expressed in HEK293 cell membranes incubated for 1 hr by liquid scintillation counting analysis. Put shortly: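 Membranes from HEK293 cells stably expressing human D2LR, D3R or D4.4R, 10 μg protein (D2LR, D3R) or 20 μg (D4.4R) per tube, in EBSS pH 7.4 with 0.2 mM sodium metabisulfite. [3H]N-methylspiperone 0.4 nM final. 13 half-log dilutions, 100 μM–100 pM or 10 μM–10 pM final. 10 μM butaclamol defined nonspecific binding. Triplicates, 1 h at room temperature, GF/B filtration. Ki by Cheng-Prusoff from IC50, at least three independent experiments.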
For orientation: Loss of bound radioactivity is the signal in a displacement assay; it reports binding, not function.

Data set [2] deals with D(3) dopamine receptor (Homo sapiens, UniProt P35462). The data set is described as follows: Agonist activity at human dopamine D3 receptor expressed in CHO cells assessed as stimulation of mitogenesis incubated for 16 hrs in presence of [3H]thymidine by scintillation spectrometric analysis. It counts as cell-based. On the set-up: concentration or dose not given beside the values.
Sequence of D(3) dopamine receptor (P35462 whole entry): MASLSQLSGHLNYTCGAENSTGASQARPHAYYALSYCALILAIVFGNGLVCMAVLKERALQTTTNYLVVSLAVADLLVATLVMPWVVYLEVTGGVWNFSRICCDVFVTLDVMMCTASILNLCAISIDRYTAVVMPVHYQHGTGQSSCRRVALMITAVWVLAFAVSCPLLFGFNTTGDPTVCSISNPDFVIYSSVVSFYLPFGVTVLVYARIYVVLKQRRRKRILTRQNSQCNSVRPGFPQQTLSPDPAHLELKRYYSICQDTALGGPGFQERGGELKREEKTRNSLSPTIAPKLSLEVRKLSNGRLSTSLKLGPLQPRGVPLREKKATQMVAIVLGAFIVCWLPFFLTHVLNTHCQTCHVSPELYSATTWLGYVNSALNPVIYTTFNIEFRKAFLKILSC

Data set [3] concerns the target Mu-type opioid receptor (Homo sapiens) (UniProt P35372). In words: Binding affinity to mu opioid receptor (unknown origin) at 10 uM.
The target in data set [4] is Delta-type opioid receptor (Homo sapiens) (UniProt P41143). The data set is described as follows: Binding affinity to delta opioid receptor (unknown origin) at 10 uM.
Sequence of Delta-type opioid receptor (Homo sapiens) (P41143 whole entry): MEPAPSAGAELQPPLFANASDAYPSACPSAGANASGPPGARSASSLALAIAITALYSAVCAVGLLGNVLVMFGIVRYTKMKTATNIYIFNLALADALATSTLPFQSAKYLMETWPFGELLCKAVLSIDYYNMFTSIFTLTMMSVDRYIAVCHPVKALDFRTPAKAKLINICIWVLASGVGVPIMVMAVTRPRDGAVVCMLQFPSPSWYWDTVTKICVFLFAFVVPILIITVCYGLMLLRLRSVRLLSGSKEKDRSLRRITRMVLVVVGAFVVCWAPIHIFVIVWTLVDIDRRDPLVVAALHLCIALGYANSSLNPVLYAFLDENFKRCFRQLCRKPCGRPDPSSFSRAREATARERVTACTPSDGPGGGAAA
In data set [5] the target is Kappa-type opioid receptor (Homo sapiens) (UniProt P41145). The data set is described as follows: Binding affinity to kappa opioid receptor (unknown origin) at 10 uM.
Sequence of Kappa-type opioid receptor (Homo sapiens) (P41145 whole entry): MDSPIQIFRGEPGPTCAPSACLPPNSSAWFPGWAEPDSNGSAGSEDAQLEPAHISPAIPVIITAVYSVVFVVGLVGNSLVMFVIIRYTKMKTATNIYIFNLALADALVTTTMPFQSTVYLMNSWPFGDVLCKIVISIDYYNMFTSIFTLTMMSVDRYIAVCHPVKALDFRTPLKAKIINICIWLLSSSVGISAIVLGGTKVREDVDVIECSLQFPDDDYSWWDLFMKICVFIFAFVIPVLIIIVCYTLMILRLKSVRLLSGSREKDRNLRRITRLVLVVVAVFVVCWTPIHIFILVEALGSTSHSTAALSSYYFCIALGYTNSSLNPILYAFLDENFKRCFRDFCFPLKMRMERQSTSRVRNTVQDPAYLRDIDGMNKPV
Data set [6] is described as follows: Metabolic stability in mouse liver microsomes assessed as compound remaining at 10 uM measured for 1 hr in presence of NADPH by LC/MS/MS analysis. It counts as ADME, Microsome. Conditions: read-out: Stability. A digest of the protocol: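 Mouse liver microsomes 0.5 mg/mL in 100 mM potassium phosphate, pH 7.4, with NADPH regenerating system; compound 10 μM final. Testosterone as phase I positive control. Disappearance over time by LC/MS/MS; triplicate sampling.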
Background: Liver microsomes are a subcellular fraction often used to study metabolism.

Data set [7] is described as follows: Toxicity in C57BL/6J mouse assessed as effect on basal locomotor activity at 5 to 15 mg/kg, ip measured every 20 mins for 2 hrs on day 1. It counts as organism-based. Particulars: in vivo.
Data set [8] concerns Mus musculus. In words: Protection against oxycodone-induced locomotor sensitization in C57BL/6J mouse at 5 and 15 mg/kg, ip on day 1 followed by 5 and 15 mg/kg, ip pre-treated 15 mins before oxycodone challenge on day 2. It counts as functional, organism-based.
Data set [9] relates to Mus musculus. In words: Protection against oxycodone-induced hyperactivity in C57BL/6J mouse at 5 and 15 mg/kg, ip on day 1 followed by 5 and 15 mg/kg, ip pre-treated 15 mins before oxycodone challenge on day 2. It counts as functional, organism-based.
Data set [10] concerns Mus musculus. In words: Protection against oxycodone prime-induced locomotor sensitization in C57BL/6J mouse at 5 and 15 mg/kg, ip on day 1 followed by 5 and 15 mg/kg, ip pre-treated 15 mins before oxycodone challenge on day 2 followed by 72 hrs drug withdrawal before 4 mg/kg oxycodone injection on day 9. It counts as functional, organism-based.
The nature of data set [11]: Toxicity in Long-Evans rat assessed as induction of conditioned place preference at 15 mg/kg, ip. It counts as organism-based. Particulars: in vivo. Put shortly:
(§1)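 Rat CPP in 3-chamber apparatus; animals with preconditioning bias ≥200 s excluded. Alternating conditioning: oxycodone 3 mg/kg i.p. ×2 and saline ×2, counterbalanced, 40 min confinement; pretreatment saline or 5, 15 mg/kg i.p. 15 min before oxycodone. Home-cage oxycodone 3 mg/kg i.p. twice daily for four days. Drug-alone group: 15 mg/kg paired versus saline. Test 24 h later, 15 min; score = drug- minus saline-paired time; one-way ANOVA.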

In data set [12] the test system is Rattus norvegicus. In words: Protection against oxycodone-induced conditioned place preference in ip dosed Long-Evans rat pretreated with compound 15 mins prior to oxycodone injection. It counts as functional, organism-based. Put shortly: as §1

Calls of active or inactive are those of the source. The calls are words filed in the database; no cut-off is given here. A value given as a limit tells only on which side of the number the result lay.

Sequence of Mu-type opioid receptor (Homo sapiens) (P35372 whole entry): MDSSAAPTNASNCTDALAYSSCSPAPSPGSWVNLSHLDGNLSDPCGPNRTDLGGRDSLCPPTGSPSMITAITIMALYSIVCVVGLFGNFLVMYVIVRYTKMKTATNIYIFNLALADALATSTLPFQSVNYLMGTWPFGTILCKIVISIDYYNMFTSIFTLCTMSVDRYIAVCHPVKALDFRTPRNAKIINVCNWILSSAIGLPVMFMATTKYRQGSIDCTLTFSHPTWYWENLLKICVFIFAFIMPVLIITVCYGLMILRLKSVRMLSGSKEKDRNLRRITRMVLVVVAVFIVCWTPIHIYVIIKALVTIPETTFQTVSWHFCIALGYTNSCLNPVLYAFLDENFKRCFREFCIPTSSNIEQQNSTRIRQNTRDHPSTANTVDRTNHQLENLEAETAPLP

The Ki is a measure of affinity in units of concentration, obtained from inhibition or displacement. For orientation: EC50 means the concentration giving half of the maximal effect. On to `CCc1cc(Cl)c(OC)c(N2CCN(CC(O)CCNC(=O)c3cc4ccccc4[nH]3)CC2)c1` (stereo not drawn), for which, in data set [1], the Ki amounted to 13.9 µM. Also, the Activity is 6.7% in data set [2], “Non-Toxic” in [7], “Non-Toxic” in data set [11] and “Dose-dependent effect” in [12]. Further, the EC50 in [2] is over 8.3 µM. In addition, the result in data set [3], in data set [4] and in [5] was inactive. Besides, in data set [6], the remaining at 1 h, 10 µM was over 80%. Moreover, the outcome in data set [8], in [9] and in [10] was Active.

Values taken from ChEMBL document CHEMBL4428060 (J Med Chem, 2016).
